Mdm2-MdmX inh – inhibitors of human Mdm2/MdmX interaction. O15151+Q00987. SaOS-2 split-luciferase Mdm2/MdmX complementation, luminescence. inhibition, % at 8 µM. 330,000 compounds, 3% hits. AID 485346;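 active = inhibition of at least 50% at 8 µM in the primary screen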
UPR XBP1 act – adaptive UPR (XBP1) activation. activation, % at 20 µM. 330,000 compounds, 0.33% hits. CHO-XBP1 luciferase reporter, IRE1-XBP1 UPR activation, luminescence; percent of tunicamycin response, DMSO as zero;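 active = versus positive control, 20 µM dose yields 30% or more activation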;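 also: 100% = tunicamycin at 10 µg/mL and 0% = DMSO only wells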
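Material: IRE1-XBP1 luciferase reporter CHO line / Quantity: one thousand reporter cells per well / Buffer or medium: F12 with 10% serum / Compound: 20 µM single concentration, DMSO 1% / Times: 6 h treatment, 37 °C / Detection: Steady-Glo luciferase glow luminescence, 10 min after reagent addition / Benchmarks: tunicamycin high, DMSO low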
Apaf-1 inh – human Apaf-1 inhibition; O14727; reconstituted apoptosome caspase-3 activity, DEVD-Rh110 fluorescence; inhibition, % at 20 µM; 330,000 compounds, 0.71% hits; active = inhibition of at least 40% at 20 µM;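 also: plate controls were DMSO wells for no effect and DEVD-CHO caspase inhibitor wells for full effect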
Target sequence (O14727 whole entry, looked up): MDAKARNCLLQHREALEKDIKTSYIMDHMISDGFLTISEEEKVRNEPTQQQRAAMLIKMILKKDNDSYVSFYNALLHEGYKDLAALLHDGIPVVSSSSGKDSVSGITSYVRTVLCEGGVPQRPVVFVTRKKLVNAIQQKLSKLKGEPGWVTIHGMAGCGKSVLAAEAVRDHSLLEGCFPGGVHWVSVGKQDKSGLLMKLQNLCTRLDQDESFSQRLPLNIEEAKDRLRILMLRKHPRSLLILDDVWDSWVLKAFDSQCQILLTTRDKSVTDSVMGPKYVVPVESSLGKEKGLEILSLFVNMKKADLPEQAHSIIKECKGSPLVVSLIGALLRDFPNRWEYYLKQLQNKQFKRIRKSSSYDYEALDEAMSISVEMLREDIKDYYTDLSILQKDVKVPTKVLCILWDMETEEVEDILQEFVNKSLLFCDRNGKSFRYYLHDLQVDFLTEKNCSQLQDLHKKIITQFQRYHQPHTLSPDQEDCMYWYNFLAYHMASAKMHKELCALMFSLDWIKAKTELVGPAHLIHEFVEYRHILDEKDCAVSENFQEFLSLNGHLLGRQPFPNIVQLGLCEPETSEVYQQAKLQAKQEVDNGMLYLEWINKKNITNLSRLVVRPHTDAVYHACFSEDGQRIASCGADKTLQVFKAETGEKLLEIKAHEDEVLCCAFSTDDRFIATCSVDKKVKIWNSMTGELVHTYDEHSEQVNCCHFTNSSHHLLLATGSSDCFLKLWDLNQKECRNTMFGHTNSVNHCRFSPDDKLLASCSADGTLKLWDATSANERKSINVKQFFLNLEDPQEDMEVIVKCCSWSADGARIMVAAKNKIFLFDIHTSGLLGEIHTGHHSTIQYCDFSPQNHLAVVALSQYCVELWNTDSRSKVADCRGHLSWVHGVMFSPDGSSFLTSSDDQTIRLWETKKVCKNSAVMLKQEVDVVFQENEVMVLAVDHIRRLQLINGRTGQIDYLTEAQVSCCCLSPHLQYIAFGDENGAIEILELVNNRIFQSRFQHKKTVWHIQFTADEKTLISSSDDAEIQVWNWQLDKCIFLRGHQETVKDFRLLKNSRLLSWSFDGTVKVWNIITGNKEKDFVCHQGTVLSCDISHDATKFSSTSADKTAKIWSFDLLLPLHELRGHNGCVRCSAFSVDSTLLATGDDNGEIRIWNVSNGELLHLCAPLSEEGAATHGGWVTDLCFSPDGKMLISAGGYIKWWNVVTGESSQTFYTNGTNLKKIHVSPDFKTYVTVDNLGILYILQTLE
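System – cell-free apoptosome with Apaf-1, procaspase-3 and caspase-9 · Buffer or medium – pH 7.5 Hepes buffer with CHAPS, BSA, DTT · Also added – cytochrome c with DEVD-Rh110 · Times – 30 min compound preincubation, 50 min activation, room temperature · Technique – Rh110 fluorescence intensity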
CHOP UPR activ – activators of apoptotic arm of unfolded protein response (CHOP) | CHO-CHOP luciferase reporter, UPR activation, luminescence; percent of tunicamycin response over DMSO baseline | activation, % at 10 µM | 330,000 compounds, 0.34% hits;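 active = at 10 µM dose, activation of 40% or more, normalized to positive control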;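 also: 100% = tunicamycin at 10 µg/mL and 0% = DMSO alone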
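assay system = CHO CHOP reporter cells | amount = 500 CHO-CHOP cells per well | buffer or medium = F12 with 10% FBS | incubation = 16-18 h cell attachment, then 6 h compound exposure, 37 °C | detection = luminescence read with Steady-Glo | read-out = percent activation relative to tunicamycin control | controls = tunicamycin high control, DMSO low control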
UBC13 inh – human UBC13 polyubiquitination inhibition; P61088; UBC13 polyubiquitin chain formation, TR-FRET; inhibition, % at 20 µM; 330,000 compounds, 0.47% hits; in the data active = inhibition above about 45%, passing the limit was not always enough; inconclusive = no clear call, values can overlap the other calls
Apaf-1 inh conf – Apaf-1 inhibition, single-dose confirmed; 1,800 compounds, 25% hits; shares compounds with Apaf-1 inh; AID 504614; reconstituted apoptosome, caspase-3 DEVD-Rh110 fluorescence; inhibition, % at 20 µM;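 active = mean inhibition of at least 40% at 20 µM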;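 also: plate controls were DMSO wells for no effect and DEVD-CHO caspase inhibitor control wells for full effect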
Rh110 interf inh – interferes with Rh110 fluorescence, flagging false Apaf-1 inhibitors | shares compounds with Apaf-1 inh | Rh110 fluorescence interference, quenched caspase reaction | activation (fluorescence interference), % at 20 µM | 1,800 tested, under 10 active | AID 504615;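 active = signal rise of 40% or more at 20 µM, treated as a fluorescence artifact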
Fluor interf inh – shows fluorescence interference in the Apaf-1 inhibitor assay format; 460 tested, under 10 active; shares compounds with Apaf-1 inh; IC50, µM; AID 588538; fluorescence interference counterscreen, Apaf-1 assay format; call rule not given here
* = called active by the depositor; ? = inconclusive; . = not tested or not shown. Rows were chosen to be rich in hits. Some 4.1% of all compounds tested hit in one or more screens of this group.

SMILES	Mdm2-MdmX inh	UPR XBP1 act	Apaf-1 inh	CHOP UPR activ	UBC13 inh	Apaf-1 inh conf	Rh110 interf inh	others
CCc1ccc(S(=O)(=O)/N=C2\C=C(NS(=O)(=O)c3ccccc3)C(=O)c3ccccc32)cc1	6.6	4.9	57.4*	1.9	-71.9	50.8*	1.9	Fluor interf inh=>100
CC(=O)NC(C)c1cc(Cl)c2cccnc2c1O (stereo unspecified)	39.7	-1.7	-9.3	-1.7	0.5	.	.
CCOc1c(O)ccc(/C=C2\SC(=S)NC2=O)c1[N+](=O)[O-]	-31.2	-2.7	55.5*	-0.2	-45.1	55.0*	4.8	Fluor interf inh=>100
COCCCn1c(=O)c2sccc2n(Cc2ccccc2C)c1=O	-4.5	-2.5	60.1*	1.6	-6.4	8.3	4.2
O=C(Oc1c(CN2CCOCC2)cc(Cl)c2cccnc12)c1ccccc1Cl	41.0	18.9	-4.8	39.8	-7.4	.	.
N#Cc1c(N)n(-c2ccc(O)cc2)c2nc3ccccc3nc12	21.1	-1.7	7.4	-1.3	-8.0	.	.
CC1=NN(Cc2ccccc2)C(=O)C1	6.1	-0.6	64.9*	-1.2	-16.5	0.6	-4.8
CCOC(=O)C1C(C)=C(Nc2ccc(OC)cc2)C(=O)N1c1ccc(OC)cc1 (stereo unspecified)	5.6	-1.8	-2.1	-0.5	10.4	.	.
COc1ccc(CN(C)C(=O)CSc2nnc(C3CC3)n2C2CC2)cc1	24.9	0.5	-5.1	1.0	-2.7	.	.
COCCn1c(N)c(C(=O)NCC2CCCO2)c2nc3ccccc3nc21 (stereo unspecified)	-15.1	-1.4	75.1*	-1.2	-1.0	29.5	5.3
COc1ccc(C2/C=C\CN(C(=O)c3ccc(C)cc3)[C@H](Cc3ccccc3)C(=O)N2Cc2ccc(F)cc2)cc1 (stereo partly specified)	34.8	-2.0	18.6	7.6	-14.3	.	.
Cc1ccc2[nH]c3c(c2c1)CN(C(=O)CN1CCCc2ccccc21)CC3	8.4	3.1	78.5*	1.2	-29.2	15.1	8.0
COc1ccc2sc(-c3ccccc3OC)c(-c3ccc(OCCN4CCOCC4)cc3)c2c1	30.2	-0.3	28.4	1.2	.	.	.
Cc1ccc(N(C)S(=O)(=O)c2cccc(C(=O)Nc3ccc(C)cn3)c2)cc1	2.6	-2.2	44.7*	-0.2	16.1	37.8	-2.1
CCOc1cc(C(c2c(C)[nH][nH]c2=O)c2c(C)[nH][nH]c2=O)ccc1OS(=O)(=O)c1ccc(C)cc1	10.0	2.7	40.6*	-0.7	-0.6	25.5	18.9
N/C(=N\OC(=O)COc1ccccc1)c1cccnc1	-22.7	2.3	0.2	1.5	-6.1	.	.
CN(C)CC/C=C1\c2ccccc2Sc2ccc(Cl)cc21	42.3	-1.4	49.1*	-1.1	11.8	15.5	5.5
CCC(CO)Oc1cc(NCc2cccc(C(F)(F)F)c2)c2ncn(C(C)C)c2c1 (stereo unspecified)	1.5	-0.2	40.9*	-1.1	-1.2	17.9	14.5
COc1ccc(OC)c(NC(=O)CCn2c(=S)[nH]c3ccccc3c2=O)c1	7.1	-0.5	-1.6	-0.6	8.1	.	.
COc1ccc(/C=N/OCC(=O)N=Nc2c(O)[nH]c3ccc(Br)cc23)cc1OC	10.2	2.5	-4.2	-2.2	-32.6	.	.
CC1CCCN(S(=O)(=O)c2ccc3oc(=O)ccc3c2)C1 (stereo unspecified)	9.6	-2.4	12.5	5.2	-10.2	.	.
COc1cccc2sc3cc(C#CC4(O)CCCCC4)ccc3c(=O)c12	0.0	-2.6	40.1*	2.8	?	27.1	2.6
COC(=O)c1nnn(CC(=O)NC(=O)Nc2ccccc2)c1C(=O)OC	-13.1	-0.2	-4.9	4.5	5.8	.	.
Cc1ccc2c(c1)[C@H]1[C@H](CO2)[C@H](c2ccccc2)[C@]2(C)C(=O)Nc3ccccc3C(=O)N12	41.5	-0.6	16.2	1.3	-8.5	.	.
Cn1c(CCN2CCCCC2)nc2cc(NC(=O)COc3ccccc3)ccc21	31.0	-1.1	52.6*	0.4	5.6	15.7	1.5

Bioassay records from PubChem.
